Assay results from ChEMBL document CHEMBL4350995, “Synthesis and antiproliferative activity of culicinin D analogues containing simplified AHMOD-based residues” (Eur J Med Chem, 2019).
Numbered stars: 1 amine (or outer) side, 2 acyl side, 3 side chain; on linkers, the order of the positions; unused ones are H or OH. Square brackets hold non-standard residues; d marks the D form. Peptide text beside a SMILES is read from it. * marks the point of attachment. X3 = CCC(=O)C[C@@H](O)C[C@@H](C)C[C@H](N[*:1])C(=O)[*:2]; X8 = CCC(=O)C[C@H](O)C[C@@H](C)C[C@H](N[*:1])C(=O)[*:2]; X2 = CCCC[C@@H](O)C[C@@H](C)C[C@H](N[*:1])C(=O)[*:2]; X6 = CCCC[C@H](O)C[C@@H](C)C[C@H](N[*:1])C(=O)[*:2]; X4 = CCCCCCCC[C@@H](C)C[C@H](N[*:1])C(=O)[*:2]; Nva(5-pentanoyl) = CCCCC(=O)CCC[C@H](N)C(=O)O; X1 = CCCCCC[C@@H](C)C[C@H](N[*:1])C(=O)[*:2]; NH((S)CH(Me)CH2NHC2H4OH) = C[C@@H](CNCCO)N*; X9 = CCC(=O)CC(O)CCC[C@H](N[*:1])C(=O)[*:2]; X5 = CCCCCCC(=O)CCC[C@H](N[*:1])C(=O)[*:2]; Gly(decyl) = CCCCCCCCCC[C@H](N)C(=O)O; X7 = O=C([C@H](CCCCO)N[*:1])[*:2]; Aoc(2) = CCCCCC[C@H](N)C(=O)O; hSer = N[C@@H](CCO)C(=O)O; Aib = CC(C)(N)C(=O)O; Butyryl = CCCC(=O)*; βAla = NCCC(=O)O

Legend:
Type in all cases: functional, cell-based
[1] = test system: MDA-MB-468; assay: Antiproliferative activity against human MDA-MB-468 cells incubated for 5 days by SRB assay; details: MDA-MB-468, 120 h
Summary of the method: (§1)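 STR-authenticated cells, <3 months passage, in DMEM + 10% FCS at 37 °C, 5% CO2, were seeded at 2000 cells/well and attached overnight. They were then exposed in duplicate to 3-fold serial dilutions from a 30 mM DMSO stock for 5 days. Staining was with sulphorhodamine B. IC50 was interpolated from 4-parameter logistic fits versus peptide-free controls on the same plate. Values are mean ± SEM, n = 2–3 independent experiments.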

[2] = test system: SK-BR-3; assay: Antiproliferative activity against human SKBR3 cells incubated for 5 days by SRB assay; details: SK-BR-3, 120 h; summary of the method: as §1
[3] = test system: T47D; assay: Antiproliferative activity against human T47D cells incubated for 5 days by SRB assay; details: 120 h
Summary of the method: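 Cells were grown in RPMI + 10% FCS (37 °C, 5% CO2, STR-authenticated, <3 months passage) and seeded at 1500 cells/well. After overnight attachment they received 3-fold serial dilutions (30 mM DMSO stock) in duplicate for 5 days. Total cells were measured by sulphorhodamine B staining. IC50 was interpolated from a 4-parameter logistic fit against same-plate untreated controls. Values are mean ± SEM, n = 2–3.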

[4] = test system: NCI-H460; assay: Antiproliferative activity against human NCI-H460 cells incubated for 5 days by SRB assay; details: NCI-H460, 120 h
Summary of the method: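 Cultured in alpha MEM + 5% FCS, 37 °C, 5% CO2; STR-authenticated, <3 months passage. Seeded at 300 cells/well and attached overnight, then given duplicate 3-fold serial dilutions of peptide (30 mM DMSO stock) for 5 days. Read-out was sulphorhodamine B staining. IC50 was interpolated from a 4-parameter logistic fit versus peptide-free controls. Values are mean ± SEM of 2–3 independent experiments.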

SMILES	IC50 [1]	IC50 [2]	IC50 [3]	IC50 [4]
CCCCCC[C@@H](C)C[C@H](NC(=O)C(C)(C)NC(=O)C(C)(C)NC(=O)[C@H](CCCCO)NC(=O)[C@@H]1CCCN1C(=O)CCC)C(=O)N[C@@H](CC(C)C)C(=O)NC(C)(C)C(=O)N[C@@H](CC(C)C)C(=O)NCCC(=O)N[C@@H](C)CNCCO (Butyryl-P[X7][Aib][Aib][X1]L[Aib]L[βAla]-{NH((S)CH(Me)CH2NHC2H4OH)})	25 nM	59 nM	14 nM	28 nM
CCCCCC[C@@H](C)C[C@H](NC(=O)C(C)(C)NC(=O)C(C)(C)NC(=O)[C@H](CC(C)C)NC(=O)[C@@H]1CCCN1C(=O)CCC)C(=O)N[C@@H](CC(C)C)C(=O)NC(C)(C)C(=O)N[C@@H](CC(C)C)C(=O)NCCC(=O)N[C@@H](C)CNCCO (Butyryl-PL[Aib][Aib][X1]L[Aib]L[βAla]-{NH((S)CH(Me)CH2NHC2H4OH)})	90 nM	280 nM	70 nM	130 nM
CCCCCC[C@@H](C)C[C@H](NC(=O)C(C)(C)NC(=O)C(C)(C)NC(=O)[C@H](CO)NC(=O)[C@@H]1CCCN1C(=O)CCC)C(=O)N[C@@H](CC(C)C)C(=O)NC(C)(C)C(=O)N[C@@H](CC(C)C)C(=O)NCCC(=O)N[C@@H](C)CNCCO (Butyryl-PS[Aib][Aib][X1]L[Aib]L[βAla]-{NH((S)CH(Me)CH2NHC2H4OH)})	74 nM	> 500 nM	66 nM	127 nM
CCCCCC[C@@H](C)C[C@H](NC(=O)C(C)(C)NC(=O)C(C)(C)NC(=O)[C@H](C[C@H](C)C[C@@H](O)CCCC)NC(=O)[C@@H]1CCCN1C(=O)CCC)C(=O)N[C@@H](CC(C)C)C(=O)NC(C)(C)C(=O)N[C@@H](CC(C)C)C(=O)NCCC(=O)N[C@@H](C)CNCCO (Butyryl-P[X6][Aib][Aib][X1]L[Aib]L[βAla]-{NH((S)CH(Me)CH2NHC2H4OH)})	297 nM	> 500 nM	264 nM	234 nM
CCCCCCC(=O)CCC[C@H](NC(=O)[C@@H]1CCCN1C(=O)CCC)C(=O)NC(C)(C)C(=O)NC(C)(C)C(=O)N[C@@H](C[C@H](C)CCCCCC)C(=O)N[C@@H](CC(C)C)C(=O)NC(C)(C)C(=O)N[C@@H](CC(C)C)C(=O)NCCC(=O)N[C@@H](C)CNCCO (Butyryl-P[X5][Aib][Aib][X1]L[Aib]L[βAla]-{NH((S)CH(Me)CH2NHC2H4OH)})	8 nM	18 nM	6 nM	5 nM
CCCCCC[C@@H](C)C[C@H](NC(=O)C(C)(C)NC(=O)C(C)(C)NC(=O)[C@H](CCCCN)NC(=O)[C@@H]1CCCN1C(=O)CCC)C(=O)N[C@@H](CC(C)C)C(=O)NC(C)(C)C(=O)N[C@@H](CC(C)C)C(=O)NCCC(=O)N[C@@H](C)CNCCO (Butyryl-PK[Aib][Aib][X1]L[Aib]L[βAla]-{NH((S)CH(Me)CH2NHC2H4OH)})	> 1000 nM	> 1000 nM	> 1000 nM	> 1000 nM
CCCCCCCCCC[C@H](NC(=O)[C@@H]1CCCN1C(=O)CCC)C(=O)NC(C)(C)C(=O)NC(C)(C)C(=O)N[C@@H](C[C@H](C)CCCCCC)C(=O)N[C@@H](CC(C)C)C(=O)NC(C)(C)C(=O)N[C@@H](CC(C)C)C(=O)NCCC(=O)N[C@@H](C)CNCCO (Butyryl-P[Gly(decyl)][Aib][Aib][X1]L[Aib]L[βAla]-{NH((S)CH(Me)CH2NHC2H4OH)})	59 nM	280 nM	232 nM	382 nM
CCCCCC[C@@H](C)C[C@H](NC(=O)C(C)(C)NC(=O)C(C)(C)NC(=O)[C@H](CCCC(O)CC(=O)CC)NC(=O)[C@@H]1CCCN1C(=O)CCC)C(=O)N[C@@H](CC(C)C)C(=O)NC(C)(C)C(=O)N[C@@H](CC(C)C)C(=O)NCCC(=O)N[C@@H](C)CNCCO (stereo partly drawn) (Butyryl-P[X9][Aib][Aib][X1]L[Aib]L[βAla]-{NH((S)CH(Me)CH2NHC2H4OH)})	70 nM	500 nM	80 nM	190 nM
CCCCCC[C@@H](C)C[C@H](NC(=O)C(C)(C)NC(=O)C(C)(C)NC(=O)[C@H](C[C@H](C)C[C@H](O)CC(=O)CC)NC(=O)[C@@H]1CCCN1C(=O)CCC)C(=O)N[C@@H](CC(C)C)C(=O)NC(C)(C)C(=O)N[C@@H](CC(C)C)C(=O)NCCC(=O)N[C@@H](C)CNCCO (Butyryl-P[X3][Aib][Aib][X1]L[Aib]L[βAla]-{NH((S)CH(Me)CH2NHC2H4OH)})	11 nM	35 nM	7 nM	8 nM
CCCCCCCC[C@@H](C)C[C@H](NC(=O)[C@@H]1CCCN1C(=O)CCC)C(=O)NC(C)(C)C(=O)NC(C)(C)C(=O)N[C@@H](C[C@H](C)CCCCCC)C(=O)N[C@@H](CC(C)C)C(=O)NC(C)(C)C(=O)N[C@@H](CC(C)C)C(=O)NCCC(=O)N[C@@H](C)CNCCO (Butyryl-P[X4][Aib][Aib][X1]L[Aib]L[βAla]-{NH((S)CH(Me)CH2NHC2H4OH)})	40 nM	236 nM	31 nM	37 nM
CCCCCC[C@@H](C)C[C@H](NC(=O)C(C)(C)NC(=O)C(C)(C)NC(=O)[C@H](C[C@H](C)C[C@H](O)CCCC)NC(=O)[C@@H]1CCCN1C(=O)CCC)C(=O)N[C@@H](CC(C)C)C(=O)NC(C)(C)C(=O)N[C@@H](CC(C)C)C(=O)NCCC(=O)N[C@@H](C)CNCCO (Butyryl-P[X2][Aib][Aib][X1]L[Aib]L[βAla]-{NH((S)CH(Me)CH2NHC2H4OH)})	111 nM	327 nM	197 nM	126 nM
CCCCCC[C@@H](C)C[C@H](NC(=O)C(C)(C)NC(=O)C(C)(C)NC(=O)[C@H](CCCC(O)CCCC)NC(=O)[C@@H]1CCCN1C(=O)CCC)C(=O)N[C@@H](CC(C)C)C(=O)NC(C)(C)C(=O)N[C@@H](CC(C)C)C(=O)NCCC(=O)N[C@@H](C)CNCCO (mixture of isomers)	20 nM	100 nM	8 nM	8 nM
CCCCCC[C@@H](C)C[C@H](NC(=O)C(C)(C)NC(=O)C(C)(C)NC(=O)[C@H](CCO)NC(=O)[C@@H]1CCCN1C(=O)CCC)C(=O)N[C@@H](CC(C)C)C(=O)NC(C)(C)C(=O)N[C@@H](CC(C)C)C(=O)NCCC(=O)N[C@@H](C)CNCCO (Butyryl-P[hSer][Aib][Aib][X1]L[Aib]L[βAla]-{NH((S)CH(Me)CH2NHC2H4OH)})	30 nM	108 nM	20 nM	30 nM
CCCCCC[C@@H](C)C[C@H](NC(=O)C(C)(C)NC(=O)C(C)(C)NC(=O)[C@H](CCCCCC)NC(=O)[C@@H]1CCCN1C(=O)CCC)C(=O)N[C@@H](CC(C)C)C(=O)NC(C)(C)C(=O)N[C@@H](CC(C)C)C(=O)NCCC(=O)N[C@@H](C)CNCCO (Butyryl-P[Aoc(2)][Aib][Aib][X1]L[Aib]L[βAla]-{NH((S)CH(Me)CH2NHC2H4OH)})	140 nM	240 nM	170 nM	190 nM
CCCCCC[C@@H](C)C[C@H](NC(=O)C(C)(C)NC(=O)C(C)(C)NC(=O)[C@H](CCCC(=O)CCCC)NC(=O)[C@@H]1CCCN1C(=O)CCC)C(=O)N[C@@H](CC(C)C)C(=O)NC(C)(C)C(=O)N[C@@H](CC(C)C)C(=O)NCCC(=O)N[C@@H](C)CNCCO (Butyryl-P[Nva(5-pentanoyl)][Aib][Aib][X1]L[Aib]L[βAla]-{NH((S)CH(Me)CH2NHC2H4OH)})	10 nM	30 nM	10 nM	10 nM
CCCCCC[C@@H](C)C[C@H](NC(=O)C(C)(C)NC(=O)C(C)(C)NC(=O)[C@H](C[C@H](C)C[C@@H](O)CC(=O)CC)NC(=O)[C@@H]1CCCN1C(=O)CCC)C(=O)N[C@@H](CC(C)C)C(=O)NC(C)(C)C(=O)N[C@@H](CC(C)C)C(=O)NCCC(=O)N[C@@H](C)CNCCO (Butyryl-P[X8][Aib][Aib][X1]L[Aib]L[βAla]-{NH((S)CH(Me)CH2NHC2H4OH)})	8 nM	32 nM	5 nM	5 nM
